Activity calls are given as the source filed them. No cut-off for these calls is given here.
What was measured:
PtK2 = test: Induction of oxidative stress in potoroo PtK2 cells assessed as reduction in cell adhesion after 24 hrs by immunofluorescence microscopic analysis; assay type: functional, cell-based; conditions: Potorous tridactylus
Summary of the method: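 PtK2 cells were grown on coverslips and treated once semi-confluent, for 24 h. Cells were fixed with 3.7% paraformaldehyde followed by 0.1% Triton X-100, or with cold methanol/acetone 50:50. Primary and secondary antibodies were applied for 45 min each: anti-GRP94 for ER, anti-α-tubulin. Actin was stained with phalloidin and nuclei with DAPI. Imaging was by fluorescence microscopy with a CCD camera.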

HUVEC [1] = test: Induction of oxidative stress in human HUVEC cells assessed as increase in superoxide free radical production after 1 hr by DHE-based by fluorescence spectrophotometric analysis; assay type: cell-based
Summary of the method: (§1)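 Cells were seeded at 10^5 per well and given graded compound concentrations for 1 h. They were then loaded with DHE or DCF probe for 30 min in the dark. Fluorescence was read immediately: DHE ex 540/em 600 nm; DCF ex 485/em 528 nm. Results were expressed as arbitrary units per 10^5 cells.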

HUVEC [2] = test: Induction of oxidative stress in human HUVEC cells assessed as increase in hydrogen peroxide free radical production after 1 hr by DCF-based fluorescence spectrophotometric analysis; assay type: cell-based; summary of the method: as §1
A-431 [3] = test: Induction of oxidative stress in human A431 cells assessed as increase in superoxide free radical production after 1 hr by DHE-based by fluorescence spectrophotometric analysis; assay type: functional, cell-based; summary of the method: as §1
A-431 [4] = test: Induction of oxidative stress in human A431 cells assessed as increase in hydrogen peroxide free radical production after 1 hr by DCF-based fluorescence spectrophotometric analysis; assay type: functional, cell-based; summary of the method: as §1
MCF7 [5] = test: Induction of Cell cycle arrest in human MCF7 cells assessed as G2/M phase cells at IC50 concentration after 24 hrs by PI-staining based flow cytometric analysis (reference value: 13%); assay type: functional
Summary of the method: (§2)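 MCF-7 cells (10^6) were treated for 24 h, with methanol as the vehicle control. Cells were fixed in cold 70% methanol at 4 °C for one day, washed with PBS, and permeabilized with 0.1% saponin in PBS. They were stained with propidium iodide plus RNase for 30 min. DNA content was read by flow cytometry, giving percentages of cells per cell-cycle phase.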

MCF7 [6] = test: Induction of Cell cycle arrest in human MCF7 cells assessed as S phase cells at IC50 concentration after 24 hrs by PI-staining based flow cytometric analysis (reference value: 19%); assay type: functional; summary of the method: as §2
MCF7 [7] = test: Induction of Cell cycle arrest in human MCF7 cells assessed as G0/1 phase cells at IC50 concentration after 24 hrs by PI-staining based flow cytometric analysis (reference value: 68%); assay type: functional; summary of the method: as §2
MCF7 [8] = test: Induction of oxidative stress in human MCF7 cells assessed as decrease in GSH level at 5 uM after 1 hr by DTNB assay relative to control; assay type: functional; design: scale not given: the % may be the effect or the level left
Summary of the method: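 MCF-7 cells (10^6) were treated for 1 h at 37 °C, trypsinized, and washed twice with cold PBS. GSH was extracted with chilled 5% metaphosphoric acid at 4 °C for 2 h, then the lysate was centrifuged. Supernatant was mixed with 0.2 M sodium phosphate pH 8.0 and 0.04 mM DTNB for 10 min at room temperature. Absorbance was read at 412 nm against a reagent blank, and GSH was quantified from a standard curve.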

| SMILES | Activity (PtK2) | Activity (HUVEC [1]) | Activity (HUVEC [2]) | Activity (A-431 [3]) | Activity (A-431 [4]) | Activity (MCF7 [5]) | Activity (MCF7 [6]) | Activity (MCF7 [7]) | Activity (MCF7 [8]) |
| --- | --- | --- | --- | --- | --- | --- | --- | --- | --- |
| CC1=C(SCCC(=O)OC(C[Se]C2=C(C)C(=O)c3ccccc3C2=O)C(=O)NCCCCCC(=O)OCc2ccccc2)C(=O)c2ccccc2C1=O (stereo not given) | Active | Non-toxic | Non-toxic | Active | Active |  |  |  |  |
| CC1=C([Se]CC(OC(=O)[C@@H](CO)NC(=O)OC(C)(C)C)C(=O)NC(C)(C)C)C(=O)c2ccccc2C1=O (stereo not given in full) | Active |  |  |  |  | 12% | 7.7% | 80% | 59% |

Source: ChEMBL document CHEMBL2177069, “Novel peptidomimetic compounds containing redox active chalcogens and quinones as potential anticancer agents” (Eur J Med Chem, 2012)
